# This is a sample that favours compounds with a hit; in the whole collection about 2.4% have one here.
# Rpn11 inh – blocks the human proteasome subunit Rpn11; human 26S proteasome, Ub4-pepOG fluorescence polarization; 20S core pre-blocked with epoxomicin; inhibition, % at 20 µM; 360,000 tested, 0.59% active; AID 588493;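 active means inhibition at 20 µM, scaled to each plate's controls, above about 33%, limit read from the data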
# HNF4A DNA FP – change in binding of human HNF4 alpha to DNA. activity change, % at 10 µM. HNF4a-FITC DNA binding, fluorescence polarization, 1 h. AID 1224865. 360,000 tested, 0.3% active; in the data active means activity change above about 30%, passing the limit was not always enough
# TPT1 inhibitor – blocks Candida albicans tRNA 2'-phosphotransferase | recombinant caTPT1, FP RNA substrate dephosphorylation | inhibition, % at 5 µM | 300,000 tested, 0.81% active | AID 1962;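 active means inhibition above the mean of all tested compounds plus 3 SD, set per screening campaign, cut at about 24% in these data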;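 further: plate controls were DMSO alone for no effect and ferristatin control at 100 nM for full effect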
# CSN deneddyl inh – CSN deneddylation inhibition; Q92905; Purified CSN, SCF-Nedd8-OG deneddylation, fluorescence polarization; inhibition, % at 12.5 µM; 360,000 tested, 0.38% active; AID 651999;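 active means pattern-corrected inhibition above about 35%, with an unprinted fluorescence ratio check between 0.5 and 1.5, limit read from the data, passing the limit was not always enough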;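 further: 0% = enzyme with substrate and 100% = substrate without enzyme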
# Target sequence (Q92905 whole entry, looked up, one chain of several): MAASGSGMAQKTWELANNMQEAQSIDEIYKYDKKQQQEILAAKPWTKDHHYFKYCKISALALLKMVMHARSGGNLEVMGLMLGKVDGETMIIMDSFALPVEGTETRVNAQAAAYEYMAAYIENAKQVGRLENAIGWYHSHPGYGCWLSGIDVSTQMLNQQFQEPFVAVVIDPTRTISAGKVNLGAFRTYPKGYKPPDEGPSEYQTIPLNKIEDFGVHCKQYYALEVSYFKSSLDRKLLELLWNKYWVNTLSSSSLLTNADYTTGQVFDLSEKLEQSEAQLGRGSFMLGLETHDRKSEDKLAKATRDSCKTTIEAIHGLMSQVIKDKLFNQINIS
#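 Material: human Csn5 produced in HEK293T cells; Input: enzyme 0.24 nM; Reagent: SCFSkp2-Nedd8OG substrate at 10 nM final; Dosing: 12.5 µM compound; Incubation: 90 min reaction at room temperature; Detection: fluorescence polarization of the substrate; Evaluation: % inhibition of substrate cleavage by Csn5; Control set: substrate-only high control, full reaction low control.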
# Rin1 Abl inh – inhibitors of human Rin1-Abl protein interaction. TR-FRET Rin1/Abl binding, biochemical. inhibition, % at 7.35 µM. 360,000 tested, 0.4% active. AID 588664; in the data active means inhibition above about 5%, passing the limit was not always enough
# Neddyl block – blocks human cullin neddylation | TR-FRET cullin neddylation, biochemical | inhibition, % at 25 µM | 360,000 tested, 0.58% active | AID 651699; in the data active means inhibition above about 36%
# Neddyl conf – confirmation of human cullin neddylation inhibitors. calls only at 25 µM. shares compounds with Neddyl block. TR-FRET cullin neddylation biochemical assay. 1,800 tested, 13% active; in the data active means inhibition above about 40%;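 further: neddylation substrate is the cullin 1 ring ligase complex with SKP2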
# * hit, by the source's call; i = inactive; . = no result shown; + = active, no number.
SMILES,Rpn11 inh,HNF4A DNA FP,TPT1 inhibitor,CSN deneddyl inh,Rin1 Abl inh,Neddyl block,Neddyl conf
O=C(c1ccco1)N1CCN(C(=O)c2ccccc2OCc2ccccc2)CC1,2,5,.,-1,2,-3,.
Cc1nc(NC(=O)C(C)(C)C)sc1-c1csc(N)n1,0,1,.,2,-4,13,.
Cc1ccccc1OCC(=O)Nc1ccc(S(=O)(=O)Nc2ccccn2)cc1,-9,1,7,-14,3,28,.
COC(=O)c1sccc1S(=O)(=O)N1CCCC(N(C)CCc2ccccn2)C1 (stereo not drawn),1,3,-2,0,-1,-2,.
N=c1c2c(n(Cc3ccc(Cl)cc3)c3c1CCC3)CCC2,-38,42*,1,0,2,-5,.
Cc1cc2n(n1)C(c1ccc3c(c1)OCO3)Nc1ccccc1-2 (stereo not drawn),5,2,0,-3,-3,41*,i
CCn1c(SC)nnc1C1CCCN(CC(=O)Nc2ccccc2N2CCOCC2)C1 (stereo not drawn),-5,1,0,-4,1,11,.
COc1ccccc1CNc1nc(NCc2ccccc2OC)c2sccc2n1,4,1,.,0,-2,-9,.
C[C@H](O)[C@@H]1C(=O)N2CCc3c([nH]c4ccccc34)[C@@H]2C[C@@H]1N(C)Cc1ccc(Cl)cc1,-2,-1,.,-1,-1,44*,i
O=C(O)c1cccc2cc(-c3ccccc3)oc(=O)c12,4,3,3,-2,2,.,.
CC(C)NC(=O)c1cc2c(=O)n3ccccc3nc2s1,6,4,-2,-3,1,2,.
COc1ccc(-c2cc(C(F)(F)F)nc(-n3ccnc3)n2)cc1,-6,0,-1,-2,-4,45*,i
COCCCNC(=O)/C(C#N)=C/c1c(N2CCN(C)CC2)nc2c(C)cccn2c1=O,-9,3,-4,-1,-2,.,.
Cn1c(=O)oc2cc(S(=O)(=O)N3CCc4ccccc43)ccc21,2,-1,6,0,-2,-5,.
Cc1cccn2c(=O)c(C=NCc3ccccc3)c(NCCO)nc12,-5,2,-4,0,-1,45*,+
Cc1ccn2c(=O)c(C(=O)NCCCN3CCCC3=O)c(O)nc2c1,-1,1,1,-4,7,48*,+
Cc1ccc(C(=O)Cn2nc(C)c([N+](=O)[O-])c2C)c(C)c1,-4,0,1,-1,0,1,.
COCc1cc(C)nc2sc(C(=O)Nc3ccc(OC)cc3)c(N)c12,3,0,1,-1,-3,49*,+
Cc1ccn2c(=O)c(C(=O)NCCCN3CCCCC3C)c(O)nc2c1 (stereo not drawn),-6,1,0,7,2,45*,i
COCC1CCCCN1Cc1cn(-c2ccccc2)nc1-c1ccc2c(c1)OCO2 (stereo not drawn),-4,4,4,5,-8,45*,i
Cc1cnc(=O)[nH]c1SCc1ccc([N+](=O)[O-])cc1,-6,0,2,1,-8,-35,.
CC(=O)Oc1cc2cccc(OC(C)=O)c(=O)c2c(OC(C)=O)c1OC(C)=O,-43,0,-7,29,23*,-17,.
CCOc1ccccc1N(C(=O)c1snc(C(N)=O)c1N)C(C(=O)NCCC(C)C)c1ccco1 (stereo not drawn),1,-2,-1,5,0,44*,i
COc1ccc2nc(NC(=O)c3ccco3)sc2c1,-7,1,0,0,3,48*,.
Cc1ccc2nc3c(cc(C(=O)NCc4ccco4)c(=N)n3Cc3ccco3)c(=O)n2c1,-12,-8,2,28,-3,56*,i
SMILES,Rpn11 inh,HNF4A DNA FP,TPT1 inhibitor,CSN deneddyl inh,Rin1 Abl inh,Neddyl block,Neddyl conf
COc1ccc(-c2cc(C(=O)NNC(=O)c3csc(N4CCOCC4)n3)c3ccccc3n2)cc1,18,-3,5,-1,-2,42*,i
COc1cccc([C@@H]2CC=C(C(=O)O)[C@H](c3ccc(F)cc3)N2S(=O)(=O)c2ccc(C)cc2)c1,2,2,-1,4,1,38*,i
Cc1nc2c(C#N)cnn2c2c1CCN2CC1CCCO1 (stereo not drawn),5,-2,6,11,1,43*,i
Cc1ccc2cc3cc(C(=O)NCCCN4CCc5ccccc5C4)oc3nc2c1,10,1,-1,4,-7,57*,+
CC(C)(CNc1ccc([N+](=O)[O-])cc1Cl)N1CCOCC1,-1,-2,-3,1,-3,-28,.
Cc1c(CC(=O)O)c(=O)oc2c(C)c(OCc3ccc(F)cc3Cl)ccc12,-8,0,-1,53*,-2,13,.
CCN(CC)CCCNC(=O)c1cc2c(=O)n(C)c3ccccc3c2n1C,-2,0,-1,-1,-2,41*,i
COc1cc2c(cc1NC(=O)/C=C/c1cc(OC)c(OC)c(OC)c1)oc1ccccc12,-2,2,0,-3,0,46*,i
CCc1cc2c3c(c(=O)oc2cc1OCC(=O)OC)CCCC3,-4,-1,0,-1,1,43*,i
COc1ccccc1C(=O)NCC(=O)OCc1nnc(-c2ccccc2)o1,-1,4,.,8,1,7,.
NC(c1ccccc1)c1cccs1 (stereo not drawn),-4,-3,.,1,1,-13,.
O=C(Nc1nc2cc3c(cc2s1)OCCO3)c1ccc([N+](=O)[O-])o1,-5,-4,-2,-2,0,-24,.
COc1ccc(CC(=O)OCCc2cc3cc(OC)c(OC)cc3c(=O)o2)cc1,-4,0,.,0,1,4,.
S=c1[nH]nc(-c2cc(-c3ccccn3)nc3ccccc23)o1,9,-1,0,3,-3,5,.
CC1CCN(C(=O)Nc2ccc3nsnc3c2)CC1,1,1,0,-1,0,45*,+
NS(=O)(=O)c1ccc2nc(NC(=O)c3ccncc3)sc2c1,0,0,6,-2,2,9,.
COc1ccccc1CNc1nc(-c2cc(C)n(C)c2C)cs1,9,18,.,-3,3,-11,.
COCCNC(=O)C1(C)CCCN(C(=O)c2ccc(F)cc2Cl)C1 (stereo not drawn),0,-1,.,-6,-1,3,.
Cc1occc1C(=O)N/N=C/C=C/c1ccc(N(C)C)cc1,10,24,14,16,-6,40*,.
Cn1c(N)c(C(=O)COC(=O)C2CC(=O)N(Cc3ccccc3)C2)c(=O)n(C)c1=O (stereo not drawn),-4,1,-4,-3,6,0,.
COc1ccc2oc(=O)c(C(=O)NCCc3ccc(OC)c(OC)c3)cc2c1,1,0,-2,1,-1,48*,i
COc1ccccc1-c1cccc2nccn12,-12,-2,.,-3,3,.,.
